# In ChEMBL document CHEMBL5647693, “Molecular basis underlying resistance to Mps1/TTK inhibitors” (Oncogene, 2016):
# Activity calls are given as the source filed them. The calls are words filed in the database; no cut-off is given here.
# Assays:
# HCT-116 [1] = test: Antiproliferative activity against human HCT-116 cells harboring Mps1 C604Y-B mutant assessed as change in Mps1 expression level by Western blot analysis; type: functional, cell-based
# In short: (§1)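 Lysis in Tris/HCl pH 7.5 with 150 mM NaCl, 1% Triton X-100, DTT, EDTA, phosphatase and protease inhibitors. SDS-PAGE, transfer to nitrocellulose, block in 4% BSA 0.5 h at room temperature, primary antibody (Mps1-NT) overnight at 4 °C, secondary 1:2000 for 1 h, ECL chemiluminescence detection.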
# U2OS [2] = test: Inhibition of colony formation in human U2OS cells harboring wild-type LAP-Mps1 assessed as cell survival incubated for 5 days by crystal violet staining based colony formation assay; type: functional; settings: 120 h
# In short: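 Cells seeded at ~1500 per 96-well on day 0; inhibitor added on day 1 over a concentration range. On day 6, fixed 10 min in 96% methanol, stained with 0.1% crystal violet, scanned and quantified. Survival relative to untreated; IC50 from dose–response curves; mean of three independent experiments. Culture in DMEM with 6% FCS.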
# HeLa [3] = test: Induction of mitotic arrest in human HeLa cells assessed as decrease in average mitotic time with severe seggregation errors at 100 nM relative to control; set-up: scale not given: the % may be the effect or the level left
# HCT-116 [4] = test: Inhibition of colony formation in human HCT-116 cells harboring Mps1 C604Y-A mutant assessed as cell survival at 60 nM incubated for 14 days by crystal violet staining based colony formation assay; type: functional; settings: time 14.0 day
# In short: (§2)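 About 500–600 cells per 6-well plated on day 0, Cpd-5 added day 1 at 60 nM, colonies grown to day 14. Fixed 10 min in 96% methanol, stained with 0.1% crystal violet, scanned and analysed. Parental and drug-selected clones tested side by side.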
# Homo sapiens [5] = species on record: Homo sapiens; test: Inhibition of recombinant Mps1 S611R mutant (unknown origin) assessed as KNL1 phosphorylation level incubated for 10 min by Western blot analysis
# HCT-116 [6] = test: Induction of mitotic arrest in human HCT-116 cells harboring Mps1 C604Y mutant assessed as mitotic index at 200 to 400 nM incubated for 16 hrs in the presence of nocodazole; type: functional, cell-based; settings: dose 200-400 nM
# In short: (§3)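 About 10 000 cells per 96-well plated on day 0. On day 1, nocodazole (200 ng/ml) plus Cpd-5 at various concentrations added for 16 h. Fixed in 5% formaldehyde, stained for phospho-histone H3-Ser10 and DAPI, up to nine images per well (~3000 cells). Mitotic index = pH3S10-positive/DAPI-positive cells, normalized; three independent experiments.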
# HeLa [7] = test: Induction of mitotic arrest in human HeLa cells expressing histone H2B-YFP assessed as chromosome misalignment at 50 to 100 nM incubated for 16 hrs by time-lapse microscopy relative to control; type: functional; settings: dose 50-100 nM
# In short: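 HeLa H2B-YFP cells imaged live at 37 °C in L-15 after DMSO or 50/100 nM Cpd-5. Anaphases scored for missegregation as mild (up to 3 chromosomes) or severe (>3 chromosomes), 50 cells per condition.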
# HeLa [8] = test: Induction of mitotic arrest in human HeLa cells harboring Mps1 C604Y mutant assessed as initiating anaphase at 200 nM and measured after nuclear envelope breakdown; type: functional, cell-based
# DLD-1 [9] = test: Inhibition of colony formation in human DLD-1 cells harboring Mps1 S611R mutant assessed as cell survival at 60 nM incubated for 14 days by crystal violet staining based colony formation assay; type: functional; settings: time 14.0 day; in short: as §2
# HCT-116 [10] = test: Inhibition of colony formation in human HCT-116 cells harboring Mps1 C604Y-B mutant assessed as cell survival at 60 nM incubated for 14 days by crystal violet staining based colony formation assay; type: functional; settings: time 14.0 day; in short: as §2
# HeLa [11] = test: Induction of mitotic arrest in human HeLa cells harboring Mps1-C604F mutant assessed as decrease in average mitotic time with most mild seggregation errors at 200 nM; type: functional, cell-based
# HCT-116 [12] = test: Antiproliferative activity against human HCT-116 cells harboring Mps1 531M mutant assessed as change in Mps1 expression level by Western blot analysis; type: functional, cell-based; in short: as §1
# HeLa [13] = test: Antiproliferative activity against human HeLa cells harboring Mps1 I598F mutant assessed as change in Mps1 expression level by Western blot analysis; type: functional, cell-based; in short: as §1
# HCT-116 [14] = test: Inhibition of colony formation in human HCT-116 cells harboring Mps1 531M mutant assessed as cell survival at 60 nM incubated for 14 days by crystal violet staining based colony formation assay; type: functional; settings: time 14.0 day; in short: as §2
# HeLa [15] = test: Inhibition of colony formation in human HeLa cells harboring Mps1 I598F mutant assessed as cell survival at 60 nM incubated for 14 days by crystal violet staining based colony formation assay; type: functional; settings: time 14.0 day; in short: as §2
# HeLa [16] = test: Induction of mitotic arrest in human HeLa cells harboring Mps1-C604F mutant assessed as decrease in average mitotic time with mis seggregation at 200 nM relative to control; type: functional; set-up: scale not given: the % may be the effect or the level left
# Homo sapiens [17] = species on record: Homo sapiens; test: Inhibition of recombinant Mps1 531M mutant (unknown origin) assessed as KNL1 phosphorylation level incubated for 10 min by Western blot analysis
# HeLa [18] = test: Induction of mitotic arrest in human HeLa cells harboring Mps1-C604F mutant assessed as […] in average mitotic time with severe seggregation at 400 nM relative to control; type: functional
# HCT-116 [19] = test: Antiproliferative activity against human HCT-116 cells harboring Mps1 C604Y-A mutant assessed as change in Mps1 expression level by Western blot analysis; type: functional, cell-based; in short: as §1
# Homo sapiens [20] = species on record: Homo sapiens; test: Inhibition of recombinant Mps1 C604Y mutant (unknown origin) assessed as KNL1 phosphorylation level incubated for 10 min by Western blot analysis
# U2OS [21] = test: Induction of mitotic arrest in human U2OS cells harboring LAP-Mps1 C604Y mutant assessed as maintain in checkpoint-dependent arrest at 100 nM incubated for 16 hrs in the presence of nocodazole; type: functional, cell-based; in short: as §3
# HeLa [22] = test: Induction of mitotic arrest in human HeLa cells assessed as depletion in KNL1 phosphorylation at 50 to 100 nM by immunostaining method; type: functional, cell-based; settings: dose 50-100 nM
# In short: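 HeLa cells given DMSO, 50 or 100 nM Cpd-5, immunostained for phospho-KNL1 (MELT13/17) and CREST, DNA with DAPI. Kinetochore ph-KNL1/CREST fluorescence intensity ratios from 200 kinetochores per condition.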
# DLD-1 [23] = test: Antiproliferative activity against human DLD-1 cells harboring Mps1 S611R mutant assessed as change in Mps1 expression level by Western blot analysis; type: functional, cell-based; in short: as §1
# DLD-1 [24] = test: Induction of mitotic arrest in human DLD-1 cells harboring Mps1 S611R mutant assessed as mitotic index at 200 to 400 nM incubated for 16 hrs in the presence of nocodazole; type: functional, cell-based; settings: dose 200-400 nM; in short: as §3
# U2OS [25] = test: cells; type: functional, cell-based; settings: Homo sapiens, 120 h
# HCT-116 [26] = test: Inhibition of colony formation in human HCT-116 cells harboring Mps1 C604Y-B mutant assessed as cell survival incubated for 5 days crystal violet staining based colony formation assay; type: functional; settings: HCT-116, 120 h
# In short: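 Cells (~1500 per well, 96-well format) seeded day 0; inhibitor added day 1 over a range of concentrations; on day 6 fixed 10 min in 96% methanol, stained with 0.1% crystal violet, washed, scanned and quantified. Grown in DMEM with 6% FCS, penicillin-streptomycin, 2 mM L-glutamine. Survival relative to untreated; IC50 from curve fit, average of three independent experiments.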
smiles,measurement,setting,value
CCc1cccc(CC)c1NC(=O)c1nn(C)c2c1CCc1cnc(Nc3ccc(N4CCN(C)CC4)cc3OC)nc1-2,Activity,HCT-116 [1],inactive
same,IC50,U2OS [2],0.0332 µM
same,Activity,HeLa [3],100%
same,inhibition,HCT-116 [4],Active
same,inhibition,Homo sapiens [5],Active
same,Activity,HCT-116 [6],Active
same,Activity,HeLa [7],100%
same,Activity,HeLa [8],inactive
same,inhibition,DLD-1 [9],Active
same,inhibition,HCT-116 [10],Active
same,Activity,HeLa [11],Active
same,Activity,HCT-116 [12],inactive
same,Activity,HeLa [13],inactive
same,inhibition,HCT-116 [14],Active
same,inhibition,HeLa [15],Active
same,Activity,HeLa [16],70%
same,inhibition,Homo sapiens [17],Active
same,Activity,HeLa [18],100%
same,Activity,HCT-116 [19],inactive
same,inhibition,Homo sapiens [20],Active
same,Activity,U2OS [21],Active
same,Activity,HeLa [22],Active
same,Activity,DLD-1 [23],inactive
same,Activity,DLD-1 [24],Active
same,IC50,U2OS [25],0.0206 µM
same,IC50,HCT-116 [26],0.31 µM
